Screening results: PubChem BioAssay, several laboratories
Only some compounds are listed: those with a hit (about 4.9% of all), similar ones and a draw of the others.
STAT3 activator: IL-6 driven STAT3 reporter potentiators, primary screen, U3A cells, luciferase, luminescence, MLSCN library; activation (% of control), % at 5.6 µM; hit rate 0.91% among 190,000; IL-6 STAT3-luciferase reporter; 100% = signal with IL-6 EC80 alone;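 active = activation above the screen-wide mean of compound activation plus 3 SD, cut at about 130% in these data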
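Material: human STAT1-deficient U3A cells with stable STAT3-luciferase reporter / Probe or stimulus: IL-6 stimulus at 33 ng/mL final / Schedule: 1 h compound pre-exposure, 6 h IL-6 stimulation, 37 °C / Technique: luminescence / Read-out basis: percent of IL-6-only median luminescence / Control set: IL-6-only high control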
STAT3 inh-1: IL-6 driven STAT3 reporter inhibitors, primary screen, U3A cells, luciferase, luminescence, MLSCN library; IL-6 STAT3-luciferase reporter; host cell line lacks STAT1; inhibition, % at 5.5 µM; hit rate 0.89% among 190,000; AID 862, 2007;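 active = inhibition above the mean inhibition across all screened compounds plus 3 SD, cut at about 44% in these data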
NF-kB expr up: activators of NF-kB expression in neurons, primary screen, cell-based, HTS. hit rate 1.6% among 190,000. fold change at 12.5 µM. AID 1239, 2008. human neuronal cells, NF-kB reporter expression; active compounds read high; in the data active = fold change above about 3.3
STAT1 blocker: STAT1 signaling inhibitors, primary screen, cell-based, HTS, luciferase reporter | NIH 3T3 STAT1-luciferase reporter, IFN-gamma, luminescence | inhibition, % at 5.5 µM | hit rate 0.35% among 200,000 | AID 920, 2007;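 active = inhibition above a set limit, the mean inhibition across all tested compounds plus 3 SD, cut at about 34% in these data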
APP 5'UTR act: activators of APP 5'UTR luciferase reporter, primary screen, SH-SY5Y cells. SH-SY5Y APP 5'UTR luciferase reporter, luminescence; zero percent = DMSO vehicle wells. activation, % at 2 µM. hit rate 1% among 190,000. AID 1276, 2008;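 active = activation above a set limit, based on mean plus 3 SD of controls, cut at about 140% in these data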
STAT1 activator: STAT1 signaling activators, primary screen, cell-based, HTS, luciferase reporter; NIH 3T3 STAT1-luciferase reporter, IFN-gamma, luminescence; 100% = IFN-gamma alone, no compound; activation (% of control), % at 5.5 µM; hit rate 2.6% among 200,000;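 active = activation above the screen-wide mean activation plus 3 SD, cut at about 130% in these data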
STAT3 inh-2: STAT3 reporter inhibitors, retest of hits, confirmation, U3A cells, luciferase, luminescence | shares compounds with STAT3 inh-1 | IL-6 STAT3 luciferase reporter; cell line lacks STAT1 | inhibition, % at 5.7 µM | hit rate 45% among 1,200;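 active = inhibition above the hit cutoff computed for the primary STAT3 screen, cut at about 44% in these data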
NFkB inh STAT3ct: NF-kB reporter inhibitors in human cells, confirmation, counter-screen for STAT3 inhibitor project, cell-based, HEK293T, luciferase, TNF-alpha stimulus; AID 1308, 2008; inhibition, % at 5.7 µM; hit rate 36% among 1,200; TNF-alpha induced; shares compounds with STAT3 inh-1;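 active = inhibition above the mean of solvent-only control wells plus 3 SD, cutoff set per campaign, cut at about 13% in these data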
STAT1 inh STAT3c: STAT1 reporter inhibitors, IFN-gamma induced, confirmation, counter-screen for STAT3 inhibitor project, cell-based, NIH 3T3, luciferase luminescence | shares compounds with STAT3 inh-1 | NIH 3T3 STAT1-luciferase reporter | inhibition, % at 5.7 µM | hit rate 27% among 1,200;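 active = inhibition above the mean plus 3 SD of solvent-only control wells, limit set per screening run, cut at about 16% in these data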
Of the large screens only hits and unclear results are named; the others gave an inactive call (follow-up assays come after a bar, where shown).

N#Cc1ccccc1Sc1ccccc1C(=O)Nc1ccccc1	none
Oc1csc(Cc2nc(-c3ccc(-c4ccccc4)cc3)cs2)n1	none
COc1cc(CNc2ncn[nH]2)ccc1OCc1cccc(C)c1	none
O=[N+]([O-])c1cc(S(=O)(=O)C(F)(F)F)ccc1Sc1nc2ccccc2s1	none
COc1ccc(-c2nnc3n2N=C(C)CS3)cc1	none
CC(=O)Nc1ccc(S(=O)(=O)NC2(C(F)(F)F)NC(=O)N(C3CCCCC3)C2=O)cc1 (centres undefined)	none
COc1ccc(C(=O)NCc2ccc(-c3nc4ccccc4s3)cc2)cc1OC	none
FC(F)(F)c1ccc(N2CCN(c3cc(-c4ccccc4)nc4ncnn34)CC2)nc1	STAT3 inh-1 48 | STAT3 inh-2 46 | NFkB inh STAT3ct 15 | STAT1 inh STAT3c 27
O=C(COc1ccc2ccccc2c1)Nc1ccncc1	STAT3 inh-1 45.4 | STAT3 inh-2 43.9 | NFkB inh STAT3ct inactive | STAT1 inh STAT3c inactive
c1csc(CNc2ccc3c(c2)OCCO3)c1	STAT3 inh-1 86 | STAT3 inh-2 inactive | NFkB inh STAT3ct inactive | STAT1 inh STAT3c inactive
O=C(Nc1ccc(S(=O)(=O)N2CCN(Cc3ccccc3)CC2)cc1)c1cnccn1	STAT3 inh-1 82.0 | STAT3 inh-2 74.6 | NFkB inh STAT3ct 25.1 | STAT1 inh STAT3c 22.6
O=C(Nc1ccc(NC(=O)c2cc3ccccc3o2)cc1)c1ccc2c(c1)OCCO2	STAT3 inh-1 46.7 | STAT3 inh-2 50.6 | NFkB inh STAT3ct 53.9 | STAT1 inh STAT3c 23.3
Nc1nc(-c2ccccc2)c(N=Nc2cccnc2)s1	none
COc1ccc(/C=N/NC(=S)Nc2ccccc2[N+](=O)[O-])cc1O	STAT3 inh-1 94.5, APP 5'UTR act 206.0 | STAT3 inh-2 83.1 | NFkB inh STAT3ct inactive | STAT1 inh STAT3c inactive
COCCN(CCOC)C(=O)c1cc2sc3ccccc3c2s1	none
COc1ccc(-c2nsc3c(N4CCCCC4)ncnc23)cc1	STAT3 inh-1 102 | STAT3 inh-2 75 | NFkB inh STAT3ct 60 | STAT1 inh STAT3c inactive
Cn1cc([N+](=O)[O-])c(C(=O)Nc2nc(-c3ccc(Cl)cc3)cs2)n1	STAT3 inh-1 60.1 | STAT3 inh-2 inactive | NFkB inh STAT3ct 17.9 | STAT1 inh STAT3c inactive
O=C(NCCc1ccncc1)c1ccccc1F	none
Cc1ccnc(NC(=O)C(C)n2cc([N+](=O)[O-])cn2)c1 (centres undefined)	none
Cc1ccc(NC(=O)Nc2ccnc(-c3cccnc3)n2)cc1	STAT3 inh-1 66 | STAT3 inh-2 70 | NFkB inh STAT3ct inactive | STAT1 inh STAT3c 23
CCOC(=O)c1sc(NC(=O)c2cc3ccccc3o2)nc1C	STAT3 inh-1 47, STAT1 activator 142 | STAT3 inh-2 inactive | NFkB inh STAT3ct inactive | STAT1 inh STAT3c inactive
Cc1cc(N2CCOCC2)ccc1/C=C1\NC(=O)N(CC(=O)Nc2ccccc2C)C1=O	none
OC(CNCc1ccccc1)Cn1ccc2ccccc21 (centres undefined)	none
O=C(O)CCNC1C=CS(=O)(=O)C1 (centres undefined)	none
COc1cccc(-c2ccc(=O)n(CC(=O)Nc3ccc(S(=O)(=O)NCC(C)C)cc3)n2)c1	none
NC(=O)c1ccsc1NC(=O)c1ccc(N2CCCC2=O)cc1	STAT3 inh-1 62, APP 5'UTR act 175 | STAT3 inh-2 inactive | NFkB inh STAT3ct inactive | STAT1 inh STAT3c inactive
COc1ccc(C2=NOC(C(=O)N3CCOCC3)C2)cc1OC (centres undefined)	none
O=C(OCCNC(=O)c1ccc2ccccc2n1)c1ccc(F)cc1	none
COc1cc(/C=C2/C(=N)N3C=CSC3=NC2=O)ccc1OCCCOc1cc(C)ccc1C	none
COc1ccc2c(c1)-c1nc(NC(=O)c3ccco3)sc1CC2	none
Cc1cc(=O)oc2c1c(C)nn2-c1cccc(Cl)c1	none
CCOC(=O)c1sc(NC(=O)Nc2ccccc2F)nc1C	STAT3 inh-1 75, APP 5'UTR act 162 | STAT3 inh-2 61 | NFkB inh STAT3ct 39 | STAT1 inh STAT3c inactive
O=C(Nc1ccc(S(=O)(=O)N2CCCC2)cc1)c1ccc(CN2CCOCC2)cc1	STAT3 inh-1 65.3 | STAT3 inh-2 52.5 | NFkB inh STAT3ct 15.3 | STAT1 inh STAT3c inactive
Cc1ccc(-c2nc(NC(=O)c3nn(C)cc3[N+](=O)[O-])sc2C)cc1C	STAT3 inh-1 49.2 | STAT3 inh-2 inactive | NFkB inh STAT3ct 17.3 | STAT1 inh STAT3c inactive
Cc1nn(C)c(C)c1/C=C/C(=O)c1ccc(Cl)cc1Cl	STAT3 inh-1 66.5 | STAT3 inh-2 64.6 | NFkB inh STAT3ct 13.4 | STAT1 inh STAT3c inactive
CN(c1ccc(C(=O)Nc2ccc(S(=O)(=O)N3CCCC3)cc2)cc1)S(C)(=O)=O	STAT3 inh-1 58.0 | STAT3 inh-2 inactive | NFkB inh STAT3ct inactive | STAT1 inh STAT3c inactive
CCCC(=O)Nc1cccc(NC(=O)c2cccc([N+](=O)[O-])c2C)c1	none
COc1ccc2cc(-c3cc(C(=O)OCC(=O)NC4CCS(=O)(=O)C4)c4ccccc4n3)ccc2c1 (centres undefined)	STAT3 inh-1 62 | STAT3 inh-2 inactive | NFkB inh STAT3ct inactive | STAT1 inh STAT3c inactive
CC(C)c1ccc(NC(=S)NNC(=O)c2cccnc2)cc1	none
O=C(c1ccc(Cl)cc1)N1CCCCC(Sc2nnc(-c3ccc4c(c3)OCO4)o2)C1=O (centres undefined)	STAT3 inh-1 98 | STAT3 inh-2 85 | NFkB inh STAT3ct 70 | STAT1 inh STAT3c 40
CCN(CCCNC(=O)CCCOc1cc(=O)n(C)c2ccccc12)Cc1ccccc1	none
CCN(CC)S(=O)(=O)c1ccc(NC(=O)c2ccc(CN3CCOCC3)cc2)cc1	STAT3 inh-1 66.2 | STAT3 inh-2 79.9 | NFkB inh STAT3ct 26.4 | STAT1 inh STAT3c inactive
O=C(NCc1ccc2c(c1)OCO2)c1cnc2ccccn2c1=O	none
COC(=O)Cc1[nH]n(-c2nc3ccccc3s2)c(=O)c1C(C)=Nc1ccc(C)cc1	STAT3 inh-1 100 | STAT3 inh-2 68 | NFkB inh STAT3ct 64 | STAT1 inh STAT3c inactive
Cc1cccc(C(=O)NC(C(=O)Nc2ccccc2N2CCOCC2)C(C)C)c1 (centres undefined)	none
CCc1nnc2sc(-c3ccc(NC(=O)c4ccc5c(c4)OCCO5)cc3)nn12	STAT3 inh-1 55.1 | STAT3 inh-2 51.4 | NFkB inh STAT3ct 13.4 | STAT1 inh STAT3c 31.7
